Two compounds from ChEMBL document CHEMBL4138128, “Structural design, synthesis and pharmacological evaluation of thiazoles against Trypanosoma cruzi” (Eur J Med Chem, 2017) can be followed below.

One may read the IC50 as the concentration at which inhibition is half-maximal. What is called CC50 is the concentration giving 50% cytotoxicity. As a reminder, the inhibition is the change of the read-out against control, counted positive when it falls.

Each structure is given as a SMILES string. Calls of active or inactive are those of the source. The rule behind the calls is not given here.

The test system of data set [1] is Trypanosoma cruzi. The data set can be described thus: Antitrypanosomal activity against bloodstream trypomastigote stage of Trypanosoma cruzi Y infected in monkey LLC-MK2 cells assessed as reduction in parasite motility measured after 24 hrs by neubauer chamber method. Conditions: LLC-MK2, 24 h. The format is functional, organism-based. In outline:
(§1)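 Y strain trypomastigotes from LLC-MK2 supernatants, 4x10^5/well, incubated 24 h at 37°C, 5% CO2 with five concentrations; viable parasites counted by motility in Neubauer chamber. Inhibition versus untreated cultures; IC50 by non-linear regression; benznidazole reference.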

Data set [2] in a line: Cytotoxicity against mouse J774 cells assessed as reduction in cell viability after 72 hrs by alamar blue assay. The format is cell-based. In short, it runs like this:
(§2)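 H9c2 or J774 cells (1 x 10^4/well) in DMEM/10% FBS preincubated 24 h, then exposed 72 h to six concentrations (0.41 to 100 µM) in triplicate, DMSO under 1%. Viability by AlamarBlue, read after 6 h at 570/600 nm; CC50 from three independent experiments; gentian violet positive control.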
(Alamar Blue is a resazurin reagent that responds to reducing activity.)

Data set [3] is described as follows: Cytotoxicity against rat H9c2 cells assessed as reduction in cell viability after 72 hrs by alamar blue assay. Format: cell-based. In short, it runs like this: as §2
A short description of data set [4]: Safety index, ratio of compound CC50 to gentian violet CC50 for cytotoxicity against mouse J774 cells. Format: cell-based. In outline:
as §2

The nature of data set [5]: Safety index, ratio of compound CC50 to gentian violet CC50 for cytotoxicity against rat H9c2 cells. Format: cell-based. In outline:
as §2

For data set [6], the system named is Trypanosoma cruzi. The data set is described as follows: Potency index, ratio of benznidazole IC50 to compound IC50 for antitrypanosomal activity against bloodstream trypomastigote stage of Trypanosoma cruzi Y infected in monkey LLC-MK2 cells. The format is functional. In outline: as §1
The target of data set [7] is Cruzipain (Trypanosoma cruzi) (UniProt P25779). The data set can be described thus: Inhibition of recombinant Trypanosoma cruzi cruzain at 10 uM preincubated for 10 mins followed by Z-FR-AMC substrate addition measured for 5 mins at 12 secs time interval by […] relative to control. In outline: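 Cruzain 0.5 nM in 0.1 M sodium acetate pH 5.5, 1 mM beta-mercaptoethanol, 0.01% Triton X-100, 25 °C; 10 min preincubation, then Z-FR-AMC 2.5 µM (Km 1 µM). Fluorescence (ex 340, em 440) read continuously 5 min; initial rates versus DMSO control. Screens at 10 µM, two independent runs in triplicate; IC50 from at least seven concentrations, four-parameter fit, at least two curves.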
Sequence of Cruzipain (Trypanosoma cruzi) (P25779 123-467 limits assumed): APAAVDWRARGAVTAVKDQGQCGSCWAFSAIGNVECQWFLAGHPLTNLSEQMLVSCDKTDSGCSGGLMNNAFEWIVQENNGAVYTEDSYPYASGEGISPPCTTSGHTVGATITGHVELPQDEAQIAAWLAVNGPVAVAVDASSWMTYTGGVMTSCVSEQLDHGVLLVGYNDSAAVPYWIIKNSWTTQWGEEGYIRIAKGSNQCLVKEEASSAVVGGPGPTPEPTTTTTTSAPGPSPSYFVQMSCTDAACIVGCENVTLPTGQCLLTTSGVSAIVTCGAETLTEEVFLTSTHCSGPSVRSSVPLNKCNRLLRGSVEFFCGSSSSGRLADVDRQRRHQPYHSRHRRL

In data set [8] the test system is Trypanosoma cruzi. The data set can be described thus: Antitrypanosomal activity against bloodstream trypomastigote stage of Trypanosoma cruzi Y assessed as induction of mitochondrial membrane potential loss at 0.4 to 0.8 uM measured after 24 hrs by Rho-123 staining based FACS analysis. Format: functional, organism-based. In outline: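 Trypomastigotes (1 x 10^7/mL) from LLC-MK2 culture supernatants, exposed 24 h at 37°C in DMEM with FBS; washed in PBS, stained 15 min with 5 µg/mL Rhodamine 123, washed, analysed immediately by flow cytometry; 10,000 events gated on trypomastigote region.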
(In general: In flow cytometry, cells or beads pass a laser one at a time.)

Data set [9] concerns Trypanosoma cruzi. The data set can be described thus: Induction of apoptosis in bloodstream trypomastigote stage of Trypanosoma cruzi Y assessed as viable cells at 0.4 uM measured after 24 hrs by Annexin V-FITC/propidium iodide staining based flow cytometry (reference value: 89.73%). Format: functional.
For data set [10], the system named is Trypanosoma cruzi. The data set is described as follows: Induction of apoptosis in bloodstream trypomastigote stage of Trypanosoma cruzi Y assessed as early apoptotic cells at 0.4 uM measured after 24 hrs by Annexin V-FITC/propidium iodide staining based flow cytometry (reference value: 8.25%). Format: functional.
Data set [11] concerns Trypanosoma cruzi. The data set can be described thus: Induction of apoptosis in bloodstream trypomastigote stage of Trypanosoma cruzi Y assessed as late apoptotic cells at 0.4 uM measured after 24 hrs by Annexin V-FITC/propidium iodide staining based flow cytometry (reference value: 1.51%). The format is functional.
In data set [12] the test system is Trypanosoma cruzi. The data set can be described thus: Induction of apoptosis in bloodstream trypomastigote stage of Trypanosoma cruzi Y assessed as necrotic cells at 0.4 uM measured after 24 hrs by Annexin V-FITC/propidium iodide staining based flow cytometry (reference value: 0.5%). The format is functional.
The subject of data set [13] is Trypanosoma cruzi. The data set is described as follows: Antitrypanosomal activity against bloodstream trypomastigote stage of Trypanosoma cruzi Y infected in Balb/c mouse macrophages assessed as reduction in number of infected cells measured after 3 days by hoeschst staining based confocal microscopic method. Format: functional, organism-based. In outline: (§3)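 BALB/c peritoneal macrophages (5x10^4/well) in DMEM/10% FBS, infected with trypomastigotes (10:1) for 2 h, washed, held 24 h, then treated 72 h (test at 8, 2, 0.5 µM; benznidazole 5 µM control). Formaldehyde-fixed, Hoechst-stained, imaged by confocal high-content microscopy for infected cells and amastigotes per 100 cells; six determinations; ANOVA with Bonferroni.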

The subject of data set [14] is Trypanosoma cruzi. The data set is described as follows: Antitrypanosomal activity against bloodstream trypomastigote stage of Trypanosoma cruzi Y infected in Balb/c mouse macrophages assessed as reduction in number of intracellular amastigotes measured after 3 days by hoeschst staining based confocal microscopic method. Format: functional, organism-based. In outline: as §3

Data set [15] has as its system Trypanosoma cruzi. The data set can be described thus: Synergistic antitrypanosomal activity against bloodstream trypomastigote stage of Trypanosoma cruzi Y infected in monkey LLC-MK2 cells measured after 24 hrs in presence of benznidazole. Format: functional. In short, it runs like this:
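Doubling dilutions of each drug alone or in fixed-ratio combinations tested on trypomastigotes by the 24 h motility assay; combination index by Chou-Talalay method and isobologram.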

Data set [16] deals with Trypanosoma cruzi. The data set is described as follows: Antitrypanosomal activity against bloodstream trypomastigote stage of Trypanosoma cruzi Y infected in Balb/c mouse assessed as reduction in blood parasitaemia at 25 mg/kg, po qd administered for 5 consecutive days starting from day 5 post infection measured on day 8 post infection relative to control. Format: functional. Also noted: scale not given: the % may be the effect or the level left. In outline: (§4)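 Female BALB/c mice (18-22 g, 6-8 weeks) infected i.p. with 10^4 Y strain bloodstream trypomastigotes in saline; six per group. From day 5, oral dosing once daily for 5 days; vehicle saline with 20% DMSO. Parasitaemia counted as motile parasites in 5 µL tail-vein blood; reduction = (vehicle mean − treated mean)/vehicle mean × 100. Mortality followed to 30 days post-treatment.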

Data set [17] concerns Trypanosoma cruzi. The data set is described as follows: Antitrypanosomal activity against bloodstream trypomastigote stage of Trypanosoma cruzi Y infected in Balb/c mouse assessed as reduction in blood parasitaemia at 25 mg/kg, po qd administered for 5 consecutive days starting from day 5 post infection measured on day 12 post infection relative to control. Format: functional. Also noted: scale not given: the % may be the effect or the level left. In short, it runs like this:
as §4

The subject of data set [18] is Trypanosoma cruzi. The data set is described as follows: Antitrypanosomal activity against bloodstream trypomastigote stage of Trypanosoma cruzi Y infected in Balb/c mouse assessed as protection against mouse mortality at 25 mg/kg, po qd administered for 5 consecutive days starting from day 5 post infection measured up to 30 days post treatment. Format: functional, organism-based. In outline: as §4

Data set [19] concerns Mus musculus. The data set is described as follows: Toxicity in Balb/c mouse infected with Trypanosoma cruzi Y trypomastigotes assessed as behavioral alteration at 25 mg/kg, po qd administered for 5 consecutive days starting from day 5 post infection. The format is organism-based. Conditions: in vivo. In short, it runs like this: as §4
The nature of data set [20]: Solubility of the compound in pH 5.5 sodium acetate buffer at 10 uM. Conditions: pH 5.5, 10 µM.
In data set [21] the test system is Trypanosoma cruzi. The data set can be described thus: Antitrypanosomal activity against bloodstream trypomastigote stage of Trypanosoma cruzi Y infected in Balb/c mouse macrophages assessed as reduction in number of infected cells at 0.5 uM measured after 3 days by hoeschst staining based confocal microscopic method. The following applies: 5 uM, in the assay text read “at 5 uM” for “at 0.5 uM”. Format: functional, organism-based. In short, it runs like this:
as §3

The subject of data set [22] is Trypanosoma cruzi. The data set is described as follows: Antitrypanosomal activity against bloodstream trypomastigote stage of Trypanosoma cruzi Y infected in Balb/c mouse macrophages assessed as reduction in number of intracellular amastigotes at 0.5 uM measured after 3 days by hoeschst staining based confocal microscopic method. Format: functional, organism-based. The following applies: 5 uM, in the assay text read “at 5 uM” for “at 0.5 uM”. In outline: as §3

The test system of data set [23] is Trypanosoma cruzi. The data set is described as follows: Antitrypanosomal activity against bloodstream trypomastigote stage of Trypanosoma cruzi Y infected in Balb/c mouse assessed as reduction in blood parasitaemia at 100 mg/kg, po qd administered for 5 consecutive days starting from day 5 post infection measured on day 8 post infection relative to control. Format: functional. Also noted: scale not given: the % may be the effect or the level left. In outline: as §4

In data set [24] the test system is Trypanosoma cruzi. The data set can be described thus: Antitrypanosomal activity against bloodstream trypomastigote stage of Trypanosoma cruzi Y infected in Balb/c mouse assessed as reduction in blood parasitaemia at 100 mg/kg, po qd administered for 5 consecutive days starting from day 5 post infection measured on day 12 post infection relative to control. The format is functional. The arrangement: scale not given: the % may be the effect or the level left. In short, it runs like this: as §4

For data set [25], the system named is Trypanosoma cruzi. The data set is described as follows: Antitrypanosomal activity against bloodstream trypomastigote stage of Trypanosoma cruzi Y infected in Balb/c mouse assessed as protection against mouse mortality at 100 mg/kg, po qd administered for 5 consecutive days starting from day 5 post infection measured up to 30 days post treatment. The format is functional, organism-based. In outline: as §4

For data set [26], the system named is Mus musculus. The data set can be described thus: Toxicity in Balb/c mouse infected with Trypanosoma cruzi Y trypomastigotes assessed as behavioral alteration at 100 mg/kg, po qd administered for 5 consecutive days starting from day 5 post infection. Format: organism-based. The following applies: in vivo. In short, it runs like this: as §4

Take `C/C(=N\Nc1nc(-c2ccccn2)cs1)c1ccc(Cl)c(Cl)c1`: the IC50 in data set [1] was 0.37 µM. Moreover, the CC50 at 72 h in data set [2] is 10.1 µM; in data set [3] it was 10.2 µM. The selectivity ratio in data set [4] came to 22; in data set [5] it was 7. Further, the “Ratio IC50” value in [6] was determined as 28. Further, the inhibition in data set [7] stood at 17%. The result in data set [8] and in data set [18] was Active. For the same compound, the Activity was 74.62% in [9]; 18.05% in data set [10]; 7.13% in data set [11]; 0.19% in [12]; “Dose-dependent effect” in data set [13]; “Dose-dependent effect” in data set [14]. The Activity in [16] is 54.6%; in data set [17] it was 64.1%; in data set [19], “Non-Toxic”. Moreover, in [15], the CI worked out at 0.37. Further, the solubility result in data set [20] is recorded as “Soluble”.

With `O=C(Cn1ccnc1[N+](=O)[O-])NCc1ccccc1` [BENZNIDAZOLE], the IC50 in data set [1] is 10.6 µM. Further, the CC50 at 72 h in data set [2] and in [3] was > 50 µM in each case. Moreover, the result in [21], in data set [22] and in [25] was Active. The figures for the Activity in [23], in data set [24] and in data set [26] were >99%, >99% and “Non-Toxic”, respectively.
